Measured values from ChEMBL document CHEMBL3616369, “N-O-Isopropyl Sulfonamido-Based Hydroxamates as Matrix Metalloproteinase Inhibitors: Hit Selection and in Vivo Antiangiogenic Activity” (J Med Chem, 2015).
The source made the active and inactive calls. The calls are words filed in the database; no cut-off is given here.

Tests used:
Interstitial collagenase = molecular target: T1, Interstitial collagenase (Homo sapiens, UniProt P03956); assay: Inhibition of recombinant human activated-MMP1 using Mca-Lys-Pro-Leu-Gly-Leu-Dap(Dnp)-Ala-Arg-NH2 as fluorogenic substrate incubated for 4 hrs followed by substrate addition measured every 10 secs for 20 mins by fluorometric assay
T1 sequence (P03956 whole entry): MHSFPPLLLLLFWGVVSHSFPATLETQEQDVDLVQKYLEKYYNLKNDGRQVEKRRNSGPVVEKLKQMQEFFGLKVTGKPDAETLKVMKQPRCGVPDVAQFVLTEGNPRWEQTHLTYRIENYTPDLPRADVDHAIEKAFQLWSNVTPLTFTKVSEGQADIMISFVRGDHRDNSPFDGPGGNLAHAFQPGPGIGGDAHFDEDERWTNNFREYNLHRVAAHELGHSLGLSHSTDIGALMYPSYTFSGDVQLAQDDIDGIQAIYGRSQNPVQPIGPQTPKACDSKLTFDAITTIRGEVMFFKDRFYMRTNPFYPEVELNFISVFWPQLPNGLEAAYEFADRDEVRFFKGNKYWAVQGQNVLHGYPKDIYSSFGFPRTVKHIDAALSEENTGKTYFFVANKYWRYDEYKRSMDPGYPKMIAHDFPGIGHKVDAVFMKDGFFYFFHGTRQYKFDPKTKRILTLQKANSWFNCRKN
Outline: (§1)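 Recombinant human MMPs. Pro-forms activated with APMA: MMP-2 2 mM 1 h, MMP-9 1 mM 1 h, MMP-1 2 mM 2 h, MMP-13 1 mM 35 min, all 37 °C. MMP-3 activated with trypsin 4.4 µg/mL 30 min, then soybean trypsin inhibitor. Final enzyme 0.5 (MMP-2), 1.3 (MMP-9), 1.0 (MMP-14cd), 2.0 (MMP-1), 0.66 (MMP-13), 5 nM (MMP-3). Preincubated with inhibitor 4 h at 25 °C in Tris 50 mM pH 7.5, NaCl 150 mM, CaCl2 10 mM, Brij 35 0.05%, DMSO 1%. Substrate 2 µM final; fluorescence (ex 325/em 395 nm) every 10 s for 20 min. IC50 from vi/vo = 1/(1+[I]/IC50).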

[1] = molecular target: T2, 72 kDa type IV collagenase (Homo sapiens, UniProt P08253); assay: Inhibition of recombinant human activated-MMP2 using Mca-Lys-Pro-Leu-Gly-Leu-Dap(Dnp)-Ala-Arg-NH2 as fluorogenic substrate incubated for 4 hrs followed by substrate addition measured every 10 secs for 20 mins by fluorometric assay; outline: as §1
Target sequence in this assay (P08253 whole entry): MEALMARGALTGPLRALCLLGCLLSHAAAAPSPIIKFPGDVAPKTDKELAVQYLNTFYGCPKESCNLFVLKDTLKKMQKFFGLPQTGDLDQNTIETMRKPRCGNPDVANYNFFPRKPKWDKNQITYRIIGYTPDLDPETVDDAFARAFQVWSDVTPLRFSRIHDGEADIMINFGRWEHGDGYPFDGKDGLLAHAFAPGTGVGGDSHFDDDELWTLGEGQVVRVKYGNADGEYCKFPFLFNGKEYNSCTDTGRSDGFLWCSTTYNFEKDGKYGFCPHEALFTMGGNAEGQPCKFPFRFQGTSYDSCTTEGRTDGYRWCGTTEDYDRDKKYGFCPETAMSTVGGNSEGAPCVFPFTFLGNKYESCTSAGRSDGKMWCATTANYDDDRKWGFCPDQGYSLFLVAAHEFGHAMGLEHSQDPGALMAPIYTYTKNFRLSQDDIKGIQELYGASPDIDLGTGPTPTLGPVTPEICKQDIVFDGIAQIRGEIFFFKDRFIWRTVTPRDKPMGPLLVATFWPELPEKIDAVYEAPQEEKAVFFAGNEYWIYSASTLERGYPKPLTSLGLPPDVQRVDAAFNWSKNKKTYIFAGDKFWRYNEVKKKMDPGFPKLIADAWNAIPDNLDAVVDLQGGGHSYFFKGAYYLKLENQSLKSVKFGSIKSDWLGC

Stromelysin-1 = Stromelysin-1 (Homo sapiens, UniProt P08254); assay: Inhibition of recombinant human activated-MMP3 using Mca-Lys-Pro-Leu-Gly-Leu-Dap(Dnp)-Ala-Arg-NH2 as fluorogenic substrate incubated for 4 hrs followed by substrate addition measured every 10 secs for 20 mins by fluorometric assay; outline: as §1
Chain of Stromelysin-1 (P08254 whole entry): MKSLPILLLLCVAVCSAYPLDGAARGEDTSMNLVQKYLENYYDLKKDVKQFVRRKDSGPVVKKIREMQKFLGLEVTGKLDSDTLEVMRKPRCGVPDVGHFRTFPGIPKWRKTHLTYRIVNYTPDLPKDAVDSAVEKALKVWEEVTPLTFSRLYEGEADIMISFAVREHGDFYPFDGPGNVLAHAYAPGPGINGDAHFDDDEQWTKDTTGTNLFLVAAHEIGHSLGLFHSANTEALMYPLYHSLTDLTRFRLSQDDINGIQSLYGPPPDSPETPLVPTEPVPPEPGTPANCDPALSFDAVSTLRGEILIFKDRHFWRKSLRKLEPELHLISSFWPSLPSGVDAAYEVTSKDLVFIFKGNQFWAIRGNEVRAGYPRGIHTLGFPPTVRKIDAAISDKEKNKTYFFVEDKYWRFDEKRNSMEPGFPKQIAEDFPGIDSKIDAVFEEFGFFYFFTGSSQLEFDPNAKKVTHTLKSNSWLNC

[2] = molecular target: T3, Matrix metalloproteinase-9 (Homo sapiens, UniProt P14780); assay: Inhibition of recombinant human activated-MMP9 using Mca-Lys-Pro-Leu-Gly-Leu-Dap(Dnp)-Ala-Arg-NH2 as fluorogenic substrate incubated for 4 hrs followed by substrate addition measured every 10 secs for 20 mins by fluorometric assay; outline: as §1
T3 sequence (P14780 whole entry): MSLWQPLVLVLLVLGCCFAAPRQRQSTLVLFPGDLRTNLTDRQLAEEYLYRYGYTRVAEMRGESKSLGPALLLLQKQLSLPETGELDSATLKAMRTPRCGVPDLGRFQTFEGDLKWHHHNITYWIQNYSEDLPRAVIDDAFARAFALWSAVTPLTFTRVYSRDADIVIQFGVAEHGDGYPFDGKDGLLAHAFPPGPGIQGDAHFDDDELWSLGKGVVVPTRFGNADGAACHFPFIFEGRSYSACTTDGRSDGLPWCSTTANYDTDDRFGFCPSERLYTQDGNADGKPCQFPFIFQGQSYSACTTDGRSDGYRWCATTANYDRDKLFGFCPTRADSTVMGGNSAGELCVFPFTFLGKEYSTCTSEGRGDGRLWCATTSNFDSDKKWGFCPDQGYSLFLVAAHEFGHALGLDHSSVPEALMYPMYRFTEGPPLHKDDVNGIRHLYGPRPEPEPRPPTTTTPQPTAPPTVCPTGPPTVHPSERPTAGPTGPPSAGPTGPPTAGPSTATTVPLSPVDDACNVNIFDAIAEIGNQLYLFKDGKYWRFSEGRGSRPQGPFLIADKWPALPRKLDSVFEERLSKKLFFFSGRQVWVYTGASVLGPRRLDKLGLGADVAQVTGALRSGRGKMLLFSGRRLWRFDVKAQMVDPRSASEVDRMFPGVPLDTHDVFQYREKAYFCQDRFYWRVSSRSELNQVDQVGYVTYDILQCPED

U-87 MG = assay: Antiinvasive activity in human U87MG cells after 24 hrs by Transwell matrigel assay; format: functional, U-87MG ATCC
[3] = molecular target: Matrix metalloproteinase-14 (Homo sapiens, UniProt P50281); assay: Inhibition of recombinant human catalytic domain MMP14 using Mca-Lys-Pro-Leu-Gly-Leu-Dap(Dnp)-Ala-Arg-NH2 as fluorogenic substrate incubated for 4 hrs followed by substrate addition measured every 10 secs for 20 mins by fluorometric assay; outline: as §1
HUVEC [4] = assay: Inhibition of cell migration in human HUVEC at 0.001 to 10 uM after 6 hrs using modified Boyden chambers; format: functional, cell-based
Outline: (§2)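 Modified Boyden chamber. HUVEC (5x10^4), PBS-washed, in serum-free medium with or without inhibitor in upper compartment; 10% FBS or serum-free medium below. 8 µm polycarbonate filters coated with collagen 50 µg/mL (migration, 6 h) or matrigel 1 mg/mL (invasion, overnight). Cells on lower surface ethanol-fixed, stained, counted blind in eight fields. Three experiments in duplicate; one-way ANOVA.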

HUVEC [5] = assay: Inhibition of FBS-induced cell invasion in human HUVEC after overnight incubation using modified Boyden chambers; format: functional, cell-based; outline: as §2
HUVEC [6] = assay: Inhibition of FBS-induced capillary-like network organization in human HUVEC at 0.001 to 10 uM after 6 hrs by matrigel assay; format: functional, cell-based
Outline: (§3)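 Matrigel (10 mg/mL) polymerized 1 h at 37 °C. HUVEC (50x10^4/well) in complete medium with 10% FBS, with or without inhibitor at various concentrations, layered on top. After 6 h, capillary-like organization imaged by inverted microscope; mesh number counted as tubulogenic efficiency.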

HUVEC [7] = assay: Inhibition of FBS-induced network efficiency of human HUVEC assessed as reduction of number of meshes at 0.001 to 10 uM after 6 hrs by matrigel assay; format: functional, cell-based; outline: as §3
[8] = molecular target: T2, 72 kDa type IV collagenase; assay: Inhibition of MMP2 gelatinase activity in human HUVEC by gel zymography
Outline: (§4)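 Gelatin zymography on 10% polyacrylamide gels with 0.1% gelatin and SDS, samples unheated. Gels renatured 30 min at room temperature. Either untreated-HUVEC conditioned medium run and gel lane slices developed overnight at 37 °C in developing buffer containing inhibitor, or medium from inhibitor-treated HUVEC developed overnight without inhibitor. Coomassie stained; bands quantified by densitometry.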
Target sequence in this assay (P08253 110-660 limits assumed): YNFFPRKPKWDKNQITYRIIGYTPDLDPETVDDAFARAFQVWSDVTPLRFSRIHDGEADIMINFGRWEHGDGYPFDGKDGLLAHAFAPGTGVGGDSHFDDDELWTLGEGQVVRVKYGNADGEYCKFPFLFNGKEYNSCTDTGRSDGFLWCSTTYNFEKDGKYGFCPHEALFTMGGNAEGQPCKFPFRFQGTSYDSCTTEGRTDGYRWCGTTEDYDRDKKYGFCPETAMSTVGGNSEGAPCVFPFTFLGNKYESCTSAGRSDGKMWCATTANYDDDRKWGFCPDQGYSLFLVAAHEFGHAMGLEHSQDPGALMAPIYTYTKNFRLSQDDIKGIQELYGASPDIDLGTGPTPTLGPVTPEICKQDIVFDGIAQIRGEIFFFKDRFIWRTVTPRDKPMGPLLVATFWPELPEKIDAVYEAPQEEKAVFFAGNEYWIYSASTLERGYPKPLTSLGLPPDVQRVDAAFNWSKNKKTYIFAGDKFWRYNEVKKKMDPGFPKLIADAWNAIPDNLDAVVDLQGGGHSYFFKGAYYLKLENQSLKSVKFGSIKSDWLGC

[9] = molecular target: T3, Matrix metalloproteinase-9; assay: Inhibition of MMP9 gelatinase activity in human HUVEC by gel zymography; outline: as §4
[10] = molecular target: T2, 72 kDa type IV collagenase; assay: Inhibition of MMP2 gelatinase activity in human HUVEC at 0.1 uM by gel zymography; outline: as §4
Target sequence in this assay (P08253 110-660 limits assumed): as above

[11] = molecular target: T3, Matrix metalloproteinase-9; details: HUVEC, 0.1 uM

| Compound | IC50 (Interstitial collagenase) [µM] | IC50 [1] [µM] | IC50 (Stromelysin-1) [µM] | IC50 [2] [µM] | Activity (U-87 MG) [%] | IC50 [3] [µM] | inhibition (HUVEC [4]) | inhibition (HUVEC [5]) | inhibition (HUVEC [6]) | inhibition (HUVEC [7]) | inhibition [8] | inhibition [9] | inhibition [10] | inhibition [11] |
| --- | --- | --- | --- | --- | --- | --- | --- | --- | --- | --- | --- | --- | --- | --- |
| CC(C)ON([C@H](CCNC(=O)Cc1ccccc1)C(=O)NO)S(=O)(=O)c1ccc(-c2ccccc2)cc1 | 1.3 | 0.0014 | 0.12 | 0.0064 |  |  |  |  |  |  |  |  |  |  |
| CC(C)ON([C@@H](C(=O)NO)C(C)C)S(=O)(=O)c1ccc(-c2ccccc2)cc1 |  |  |  |  | 48 |  |  |  |  |  |  |  |  |  |
| COc1ccc(-c2ccc(S(=O)(=O)N(OC(C)C)[C@H](CCNC(C)=O)C(=O)NO)cc2)cc1 | 0.66 |  | 0.02 | 0.002 |  | 0.023 | Active | Dose-dependent effect | Active | Active | Dose-dependent effect | Dose-dependent effect | Active | Active |
| CC(=O)NCC[C@H](C(=O)NO)N(OC(C)C)S(=O)(=O)c1ccc(-c2ccccc2)cc1 | 0.28 |  | 0.047 | 0.0065 |  |  |  |  |  |  |  |  |  |  |
